{"source": "ChEMBL document CHEMBL1275556", "about": "“High prevalence of plasmid-mediated quinolone resistance genes qnr and aac(6')-Ib-cr in clinical isolates of Enterobacteriaceae from nine teaching hospitals in China” (2008)", "key": {"[1]": {"system": "Escherichia coli", "assay": "Antimicrobial activity against aac(6')-Ib-cr-positive Escherichia coli FJ3T harboring wild-type GyrA, ParC, GyrB and qnrB genes by agar dilution method"}, "[2]": {"system": "Citrobacter freundii", "assay": "Antimicrobial activity against aac(6')-Ib-cr-positive Citrobacter freundii JN1T by agar dilution method", "assay_type": "functional", "outline": "(§1)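 MICs were determined by the CLSI agar dilution method (M7-A7) and interpreted against CLSI M100-S17 breakpoints.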"}, "[3]": {"system": "Citrobacter freundii", "assay": "Antimicrobial activity against aac(6')-Ib-cr-negative Citrobacter freundii JN64T harboring qnrA gene by agar dilution method", "assay_type": "functional", "outline": "as §1"}, "[4]": {"system": "Citrobacter freundii", "assay": "Antimicrobial activity against aac(6')-Ib-cr-positive Citrobacter freundii JS33 harboring GyrA T83I mutant, wild-type ParC, GyrB, qnrA and qnrB genes by agar dilution method", "assay_type": "functional", "outline": "as §1"}, "[5]": {"system": "Klebsiella pneumoniae", "assay": "Antimicrobial activity against aac(6')-Ib-cr-positive Klebsiella pneumoniae WH99 harboring wild-type GyrA, ParC, GyrB and qnrB genes by agar dilution method", "assay_type": "functional", "outline": "(§2)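 MICs were determined on clinical isolates by CLSI agar dilution (M7-A7) and interpreted against CLSI M100-S17 breakpoints.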"}, "[6]": {"system": "Klebsiella pneumoniae", "assay": "Antimicrobial activity against aac(6')-Ib-cr-negative Klebsiella pneumoniae SY22 harboring GyrA S83I, ParC S80I mutant, wild-type GyrB and qnrS genes by agar dilution method", "assay_type": "functional", "outline": "as §1"}, "[7]": {"system": "Citrobacter freundii", "assay": "Antimicrobial activity against aac(6')-Ib-cr-positive Citrobacter freundii PU55 harboring GyrA T83I, ParC S80I mutant, wild-type GyrB, qnrA genes by agar dilution method", "assay_type": "functional", "outline": "as §1"}, "[8]": {"system": "Escherichia coli", "assay": "Antimicrobial activity against aac(6')-Ib-cr-positive Escherichia coli FJ3 harboring GyrA S83L, ParC S80R mutant, wild-type GyrB and qnrB genes by agar dilution method", "assay_type": "functional", "outline": "as §1"}, "[9]": {"system": "Klebsiella pneumoniae", "assay": "Antimicrobial activity against aac(6')-Ib-cr-positive Klebsiella pneumoniae JN41T harboring qnrB gene by agar dilution method", "assay_type": "functional", "outline": "(§3)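 Transconjugants were made by conjugating a qnr/aac(6')-Ib-cr donor with azide-resistant E. coli J53. Selection used Trypticase soy agar with sodium azide 150 µg/ml and sulfamethoxazole 180 µg/ml. […] MICs were read by CLSI agar dilution (M7-A7) and interpreted per M100-S17.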"}, "[10]": {"system": "Klebsiella pneumoniae", "assay": "Antimicrobial activity against aac(6')-Ib-cr-positive Klebsiella pneumoniae SY26 harboring GyrA S83I, ParC S80I mutant, wild-type GyrB and qnrB genes by agar dilution method", "assay_type": "functional", "outline": "as §2"}, "[11]": {"system": "Klebsiella pneumoniae", "assay": "Antimicrobial activity against aac(6')-Ib-cr-positive Klebsiella pneumoniae JN132T harboring qnrB gene by agar dilution method", "assay_type": "functional", "outline": "as §3"}, "[12]": {"system": "Klebsiella pneumoniae", "assay": "Antimicrobial activity against aac(6')-Ib-cr-positive Klebsiella pneumoniae JN41 harboring GyrA S83I, ParC S80I mutant, wild-type GyrB and qnrB genes by agar dilution method", "assay_type": "functional", "outline": "as §2"}, "[13]": {"system": "Klebsiella pneumoniae", "assay": "Antimicrobial activity against aac(6')-Ib-cr-positive Klebsiella pneumoniae JN132 harboring GyrA S83I, ParC S80I mutant, wild-type GyrB and qnrB genes by agar dilution method", "assay_type": "functional", "outline": "as §2"}, "[14]": {"system": "Escherichia coli", "assay": "Antimicrobial activity against aac(6')-Ib-cr-negative Escherichia coli PU12 harboring GyrA S83L mutant, wild-type GyrB, ParC and qnrS genes by agar dilution method", "assay_type": "functional", "outline": "as §1"}, "[15]": {"system": "Escherichia coli", "assay": "Antimicrobial activity against aac(6')-Ib-cr-negative Escherichia coli PU12T harboring wild-type GyrA, GyrB, ParC and qnrS genes by agar dilution method", "assay_type": "functional", "outline": "as §1"}, "[16]": {"system": "Klebsiella pneumoniae", "assay": "Antimicrobial activity against aac(6')-Ib-cr-positive Klebsiella pneumoniae WH99T harboring qnrB gene by agar dilution method", "assay_type": "functional", "outline": "as §3"}}, "data": [{"smiles": "CO/N=C(\\C(=O)N[C@@H]1C(=O)N2C(C(=O)[O-])=C(C[N+]3(C)CCCC3)CS[C@H]12)c1csc(N)n1", "values": [{"measurement": "MIC", "setting": "[1]", "result": 4, "unit": "µg/mL"}, {"measurement": "MIC", "setting": "[2]", "result": 1, "unit": "µg/mL"}, {"measurement": "MIC", "setting": "[3]", "result": 4, "unit": "µg/mL"}, {"measurement": "MIC", "setting": "[4]", "result": 0.25, "unit": "µg/mL"}, {"measurement": "MIC", "setting": "[5]", "result": 2, "unit": "µg/mL"}, {"measurement": "MIC", "setting": "[6]", "result": 1, "unit": "µg/mL"}, {"measurement": "MIC", "setting": "[7]", "result": 1, "unit": "µg/mL"}, {"measurement": "MIC", "setting": "[8]", "result": 8, "unit": "µg/mL"}, {"measurement": "MIC", "setting": "[9]", "result": 1, "unit": "µg/mL"}, {"measurement": "MIC", "setting": "[10]", "result": 0.5, "unit": "µg/mL"}, {"measurement": "MIC", "setting": "[11]", "result": 2, "unit": "µg/mL"}, {"measurement": "MIC", "setting": "[12]", "result": 2, "unit": "µg/mL"}, {"measurement": "MIC", "setting": "[13]", "result": 2, "unit": "µg/mL"}, {"measurement": "MIC", "setting": "[14]", "result": 2, "unit": "µg/mL"}, {"measurement": "MIC", "setting": "[15]", "result": 2, "unit": "µg/mL"}, {"measurement": "MIC", "setting": "[16]", "result": 1, "unit": "µg/mL"}]}]}
